Experimental findings from the M2OR odorant receptor database are described below.
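Also: active if original authors judged signal statistically different from baseline.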

The first experiment concerns the target T1, OR5J2 (Homo sapiens) (UniProt Q8NH18).
T1 sequence (whole entry): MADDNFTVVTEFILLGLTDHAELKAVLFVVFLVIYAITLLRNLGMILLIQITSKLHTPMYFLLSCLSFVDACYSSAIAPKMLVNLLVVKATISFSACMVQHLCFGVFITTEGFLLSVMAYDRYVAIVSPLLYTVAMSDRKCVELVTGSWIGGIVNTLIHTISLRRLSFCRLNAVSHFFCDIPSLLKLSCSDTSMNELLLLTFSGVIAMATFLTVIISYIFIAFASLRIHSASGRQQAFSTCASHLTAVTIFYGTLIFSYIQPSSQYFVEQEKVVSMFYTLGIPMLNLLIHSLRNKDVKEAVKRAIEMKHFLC
To be noted: stereoisomer not certain. The procedure, abridged: (§1)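 Each receptor–molecule pair is labelled responsive or non-responsive (inactive) according to whether the original authors judged the measured signal statistically different from baseline. The data were taken from the main text and supplementary material of published papers and checked for typos and inconsistencies. Assay methods differed by source, with transient luciferase assays in mammalian cell lines being common.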
Turning to `CCCCC(S)C(C)CO` (configuration not stated), the “odorant receptor agonist call” value is “inactive”.

The target of a further experiment is T2, OR5K1 (Homo sapiens) (UniProt Q8NHB7).
T2 sequence (whole entry): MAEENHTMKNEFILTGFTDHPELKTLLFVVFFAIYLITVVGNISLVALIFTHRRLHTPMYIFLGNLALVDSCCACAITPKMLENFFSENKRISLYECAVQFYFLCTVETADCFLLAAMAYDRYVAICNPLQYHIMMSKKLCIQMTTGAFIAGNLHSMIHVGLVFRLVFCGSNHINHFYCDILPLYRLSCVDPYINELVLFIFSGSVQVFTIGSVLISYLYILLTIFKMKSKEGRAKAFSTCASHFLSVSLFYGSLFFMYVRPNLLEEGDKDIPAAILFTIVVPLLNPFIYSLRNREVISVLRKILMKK
To be noted: stereoisomer not certain. The procedure, abridged: as §1
As to `CC(=O)c1cnccn1`, the “odorant receptor agonist call” value was “active”.

Take `CCc1nccnc1C(C)=O`: the “odorant receptor agonist call” value was “active”.

As for `CCc1cnc(C)c(C)n1`, the “odorant receptor agonist call” value was “inactive”.

On to `CC1=C(O)C(=O)C(C)O1` (configuration not stated), for which the “odorant receptor agonist call” value was “inactive”.

Take `CCc1nccnc1C`: the “odorant receptor agonist call” value was “active”.

For the compound `Cc1cncc(C)n1`, the “odorant receptor agonist call” value was “active”.

Turning to `CCc1ncc(C)nc1CC`, the “odorant receptor agonist call” value is “active”.

`CCCCCC(S)C(C)CO` (configuration not stated): the “odorant receptor agonist call” value was “inactive”.

Turning to `CCC(S)C(C)CO` (configuration not stated), the “odorant receptor agonist call” value is “inactive”.

On to `CCCCCC(=O)C(C)C(C)=O` (configuration not stated), for which the “odorant receptor agonist call” value is “inactive”.

Take `CC(CO)CS` (configuration not stated): the “odorant receptor agonist call” value was “inactive”.

For the compound `COc1nccnc1C(C)C`, the “odorant receptor agonist call” value is “active”.

For `CCc1nccnc1CC`, the “odorant receptor agonist call” value is “active”.

`CC1=C(O)C(=O)OC1C` (configuration not stated): the “odorant receptor agonist call” value is “inactive”.

Turning to `CCc1nccnc1OC`, the “odorant receptor agonist call” value was “active”.

With `CCCCCCC=CCCC=O`, the “odorant receptor agonist call” value was “inactive”.

In the case of `Cc1nccnc1C`, the “odorant receptor agonist call” value was “active”.

On to `C=Cc1cnccn1`, for which the “odorant receptor agonist call” value was “active”.

On to `Cc1cnc(C)c(C)n1`, for which the “odorant receptor agonist call” value was “active”.

As for `CC1=NC(C)C(C)S1` (configuration not stated), the “odorant receptor agonist call” value was “active”.

Turning to `COc1cnccn1`, the “odorant receptor agonist call” value was “active”.

On to `Cc1cnc(C)cn1`, for which the “odorant receptor agonist call” value was “active”.

Turning to `CC1CCc2nccnc21` (configuration not stated), the “odorant receptor agonist call” value was “active”.

Regarding `Cc1cnccn1`, the “odorant receptor agonist call” value is “active”.

In the case of `CCCC(S)CCOC(C)=O` (configuration not stated), the “odorant receptor agonist call” value is “inactive”.

Take `COc1nccnc1CC(C)C`: the “odorant receptor agonist call” value is “active”.

For the compound `CCC1OC(=O)C(O)=C1C` (configuration not stated), the “odorant receptor agonist call” value is “inactive”.

Turning to `CCC1OC(C)=C(O)C1=O` (configuration not stated), the “odorant receptor agonist call” value is “inactive”.

Consider `CCCCC(S)C(C)CO` (configuration not stated), for which the “odorant receptor agonist call” value was “inactive”.

For `CC(=O)c1nccnc1C`, the “odorant receptor agonist call” value is “active”.

The target of the next experiment is T3, OR5K2 (Homo sapiens) (UniProt Q8NHB8).
T3 sequence (whole entry): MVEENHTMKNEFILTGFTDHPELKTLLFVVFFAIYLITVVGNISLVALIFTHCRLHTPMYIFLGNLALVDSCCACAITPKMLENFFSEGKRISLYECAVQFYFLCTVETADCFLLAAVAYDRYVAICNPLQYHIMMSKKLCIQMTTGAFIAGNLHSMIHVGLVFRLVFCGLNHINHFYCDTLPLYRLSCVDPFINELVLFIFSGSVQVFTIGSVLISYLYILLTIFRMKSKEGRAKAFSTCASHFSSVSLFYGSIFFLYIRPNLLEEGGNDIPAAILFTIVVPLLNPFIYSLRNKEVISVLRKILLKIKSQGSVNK
To be noted: stereoisomer not certain. The procedure, abridged: as §1
Take `CC(=O)c1cnccn1`: the “odorant receptor agonist call” value was “inactive”.

On to `CCc1nccnc1C(C)=O`, for which the “odorant receptor agonist call” value is “inactive”.

`CC1=C(O)C(=O)C(C)O1` (configuration not stated): the “odorant receptor agonist call” value was “inactive”.

On to `CCc1nccnc1C`, for which the “odorant receptor agonist call” value was “inactive”.

In the case of `CC1CCCCCCCCCCCCC(=O)C1` (configuration not stated), the “odorant receptor agonist call” value is “inactive”.

On to `Cc1cncc(C)n1`, for which the “odorant receptor agonist call” value was “inactive”.

Regarding `CCc1ncc(C)nc1CC`, the “odorant receptor agonist call” value was “inactive”.

Take `CCCCCC(S)C(C)CO` (configuration not stated): the “odorant receptor agonist call” value is “inactive”.

Regarding `CCC(S)C(C)CO` (configuration not stated), the “odorant receptor agonist call” value was “inactive”.

Regarding `CCCCCC(=O)C(C)C(C)=O` (configuration not stated), the “odorant receptor agonist call” value was “inactive”.

Regarding `CC(CO)CS` (configuration not stated), the “odorant receptor agonist call” value is “inactive”.

`COc1nccnc1C(C)C`: the “odorant receptor agonist call” value is “inactive”.

For `CCc1nccnc1CC`, the “odorant receptor agonist call” value was “inactive”.

With `CC(=O)c1c(C)c([N+](=O)[O-])c(C(C)(C)C)c([N+](=O)[O-])c1C`, the “odorant receptor agonist call” value was “inactive”.

For `CC1=C(O)C(=O)OC1C` (configuration not stated), the “odorant receptor agonist call” value is “inactive”.

Turning to `CCc1nccnc1OC`, the “odorant receptor agonist call” value was “inactive”.

As to `CCCCCCC=CCCC=O`, the “odorant receptor agonist call” value is “inactive”.

Turning to `Cc1nccnc1C`, the “odorant receptor agonist call” value was “inactive”.

Regarding `C=Cc1cnccn1`, the “odorant receptor agonist call” value is “inactive”.

As for `Cc1cnc(C)c(C)n1`, the “odorant receptor agonist call” value is “inactive”.

As for `CC1=NC(C)C(C)S1` (configuration not stated), the “odorant receptor agonist call” value was “inactive”.

Turning to `COc1cnccn1`, the “odorant receptor agonist call” value was “inactive”.

For the compound `Cc1cnc(C)cn1`, the “odorant receptor agonist call” value is “inactive”.

In the case of `CC1CCc2nccnc21` (configuration not stated), the “odorant receptor agonist call” value is “inactive”.

For the compound `Cc1cnccn1`, the “odorant receptor agonist call” value was “inactive”.

Take `CCCC(S)CCOC(C)=O` (configuration not stated): the “odorant receptor agonist call” value was “inactive”.

As to `COc1nccnc1CC(C)C`, the “odorant receptor agonist call” value was “inactive”.

For `CCC1OC(=O)C(O)=C1C` (configuration not stated), the “odorant receptor agonist call” value was “inactive”.

Consider `CCC1OC(C)=C(O)C1=O` (configuration not stated), for which the “odorant receptor agonist call” value was “inactive”.

Turning to `CCCCC(S)C(C)CO` (configuration not stated), the “odorant receptor agonist call” value was “inactive”.

Turning to `CC(=O)c1nccnc1C`, the “odorant receptor agonist call” value is “inactive”.
